Measured values taken from ChEMBL document CHEMBL3232819, “Synthesis and biological evaluation of new pyrazolone-pyridazine conjugates as anti-inflammatory and analgesic agents” (Bioorg Med Chem, 2014).

Key:
Mus musculus [1] = assay: Analgesic activity in Swiss Albino mouse assessed as inhibition of acetic acid-induced writhing at 25 mg/kg, po administered 30 mins before to acetic acid challenge measured for 15 mins relative to vehicle-treated control; type: functional; design: scale not given: the % may be the effect or the level left
Summary of the method: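 Male Swiss albino mice, 25–32 g, n=6/group, dosed by oral gavage (5 mL/kg) in 1% CMC; vehicle controls. Mice habituated 30 min in test cage. Writhing induced by 0.1 mL 1% acetic acid ip at 30 min post-dose. Abdominal contractions counted for 15 min from the 5th min after injection. % protection = (n−n0)/n × 100 using group mean writhes. Mean ± SEM, one-way ANOVA/Bonferroni.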

Mus musculus [2] = assay: Antiinflammatory activity in Swiss Albino mouse assessed as inhibition of carrageenan-induced paw edema at 25 mg/kg, po administered 30 mins before carrageenan challenge relative to vehicle-treated control; type: functional; design: scale not given: the % may be the effect or the level left
Summary of the method: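 Male Swiss albino mice, 25–32 g, six per group, given drug in 1% CMC orally 30 min before subplantar right hind paw injection of carrageenan (1% w/v in 0.9% saline, 0.05 mL/mouse). […] Mean ± SEM, one-way ANOVA/Bonferroni.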

Mus musculus [3] = assay: Antiinflammatory activity in Swiss Albino mouse assessed as inhibition of carrageenan-induced TNFalpha production in serum at 25 mg/kg, po administered 30 mins before carrageenan challenge after 30 mins by ELISA (reference value: 15.48 +/- 0.31 ng/ml); type: functional
Mus musculus [4] = assay: Antiinflammatory activity in Swiss Albino mouse assessed as inhibition of carrageenan-induced IL-6 production in serum at 25 mg/kg, po administered 30 mins before carrageenan challenge after 30 mins by ELISA (reference value: 23.8 +/- 2.5 ng/ml); type: functional
[5] = target: T1, Prostaglandin G/H synthase 1 (Ovis aries, UniProt P05979); assay: Inhibition of ovine COX1 using arachidonic acid as substrate assessed as conversion of PGH2 to PGF2alpha after 10 mins by EIA
T1 sequence (P05979 whole entry): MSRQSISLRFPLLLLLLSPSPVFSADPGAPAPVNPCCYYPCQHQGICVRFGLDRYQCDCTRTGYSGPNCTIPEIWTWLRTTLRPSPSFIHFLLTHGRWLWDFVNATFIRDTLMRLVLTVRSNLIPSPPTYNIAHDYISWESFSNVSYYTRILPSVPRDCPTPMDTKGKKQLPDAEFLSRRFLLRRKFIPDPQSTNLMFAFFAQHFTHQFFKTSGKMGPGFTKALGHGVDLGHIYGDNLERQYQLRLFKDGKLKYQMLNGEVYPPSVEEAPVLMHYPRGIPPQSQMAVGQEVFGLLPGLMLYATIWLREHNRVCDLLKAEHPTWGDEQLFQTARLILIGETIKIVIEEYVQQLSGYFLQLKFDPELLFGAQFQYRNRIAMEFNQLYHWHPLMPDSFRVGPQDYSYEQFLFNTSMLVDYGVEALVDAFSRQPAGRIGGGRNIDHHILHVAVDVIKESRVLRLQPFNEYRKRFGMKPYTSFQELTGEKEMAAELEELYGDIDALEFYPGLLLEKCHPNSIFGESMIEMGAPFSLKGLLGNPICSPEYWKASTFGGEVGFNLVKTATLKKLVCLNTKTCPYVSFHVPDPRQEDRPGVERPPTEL
Summary of the method: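 Ovine COX-1 EIA kit: enzyme with heme and DMSO-dissolved sample in 0.1 M Tris-HCl pH 8, 5 mM EDTA, 2 mM phenol, preincubated 10 min at 37 °C; arachidonic acid added (final 100 µM), stopped after 2 min with HCl, SnCl2 reduction 5 min RT; PGF2α by EIA (18 h RT, Ellman's, 410 nm). IC50 versus untreated control incubations.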

Compound | Activity (Mus musculus [1]) | Activity (Mus musculus [2]) | Activity (Mus musculus [3]) | Activity (Mus musculus [4]) | IC50 [5]
O=C1CC(Nc2ccccc2Nc2ccc(Cl)nn2)=NN1 | 33.4% | 11.2% | 13.2 ng/mL | 21.4 ng/mL | 
CCOc1ccc(Nc2ccccc2NC2=NNC(=O)C2)nn1 | 18.2% | 10.2% | 12.4 ng/mL | 22.4 ng/mL | 
CN1CCN(c2ccc(Nc3ccccc3NC3=NNC(=O)C3)nn2)CC1 | 41.2% | 35.3% | 9.34 ng/mL | 19.5 ng/mL | 
O=C1CC(Nc2ccccc2Nc2ccc(N3CCCCC3)nn2)=NN1 | 55.6% | 59.4% | 7.5 ng/mL | 16.5 ng/mL | 3.15 µM
O=C1CC(Nc2ccccc2Nc2ccc(N3CCOCC3)nn2)=NN1 | 63.7% | 62.3% | 7.2 ng/mL | 11.8 ng/mL | 2.86 µM
O=C1CC(Nc2ccccc2Nc2ccc(Nc3ccccc3Cl)nn2)=NN1 | 57.2% | 54.3% | 6.4 ng/mL | 10.65 ng/mL | 4.02 µM
O=C1CC(Nc2ccccc2Nc2ccc(Nc3ccc(Cl)cc3)nn2)=NN1 | 68.3% | 35.4% | 7.12 ng/mL | 9.76 ng/mL | 4.46 µM
O=C1CC(Nc2ccccc2Nc2ccc(Nc3ccccc3F)nn2)=NN1 | 36.1% | 11.2% | 11.2 ng/mL | 17.3 ng/mL | 
O=C1CC(Nc2ccccc2Nc2ccc(Nc3cccc([N+](=O)[O-])c3)nn2)=NN1 | 13.2% | 5.4% | 13.5 ng/mL | 18.3 ng/mL | 
NS(=O)(=O)c1ccc(Nc2ccc(Nc3ccccc3NC3=NNC(=O)C3)nn2)cc1 | 11.3% | 15.4% | 16.7 ng/mL | 21.43 ng/mL | 
NC(=O)c1ccccc1Nc1ccc(Nc2ccccc2NC2=NNC(=O)C2)nn1 | 13.2% | 18.2% | 12.5 ng/mL | 22.3 ng/mL | 
NC(=O)c1ccccc1Oc1ccc(Nc2ccccc2NC2=NNC(=O)C2)nn1 | 14.2% | 9.3% | 11.98 ng/mL | 22.6 ng/mL | 
O=C([O-])Cc1ccccc1Nc1c(Cl)cccc1Cl.[Na+] [DICLOFENAC SODIUM] | 83.3% | 61.5% | 5.01 ng/mL | 7.6 ng/mL | 
